Bioassay records as filed in PubChem.
H9c2 protect – myocardial damage modulation in H9c2 cells | H9c2 cardiomyocytes, H2O2 injury protection, ATPLite, 2 h | protection from H2O2 cell death, % at 20 µM | 360,000 compounds, 0.63% hits | AID 588492;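 active = compounds giving at least 50% protection of heart cells from peroxide-induced death in the single-dose screen, raw or plate-pattern-corrected value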;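 also: 0% = DMSO wells with peroxide and 100% = DMSO wells without peroxide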
iPSC survival up – hiPSC single-cell survival enhancement. ATPlite luminescence; 100% = ROCK inhibitor wells, 0% = DMSO. survival enhancement, % at 20 µM. 360,000 compounds, 0.044% hits; in the data active = survival enhancement above about 18%;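 also: cells exposed to compounds for 16 hours before the ATP read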
CHOP inhibitor – CHOP inhibition in unfolded protein response; CHO-K1 CHOP-promoter luciferase, tunicamycin-induced, 15-18 h; inhibition, % at 10 µM; 220,000 compounds, 3.8% hits;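 active = compounds that reduced the stress-induced luciferase reporter signal by more than about 70% of percent inhibition, limit read from the data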;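 also: 0% = tunicamycin plus vehicle and 100% = wells without tunicamycin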
UPR CHOP act – apoptotic UPR (CHOP) activation. CHO-CHOP luciferase reporter, luminescence; percent of tunicamycin response over DMSO baseline. activation, % at 10 µM. 330,000 compounds, 0.34% hits. AID 449763;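 active = at 10 µM dose, activation of 40% or more, normalized to positive control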;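 also: 100% = tunicamycin at 10 µg/mL and 0% = DMSO alone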
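System: CHO-CHOP luciferase reporter cell line; amount: 500 cells/well; buffer or medium: F12 medium containing 10% fetal bovine serum; incubation: 6 h compound exposure at 37 °C after overnight seeding; measured by: luciferase luminescence after 10 min with Steady-Glo reagent; evaluation: % reporter activation, DMSO baseline versus tunicamycin full activation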
XBP1 UPR activ – adaptive UPR (XBP1) activation; CHO-XBP1 luciferase reporter, IRE1-XBP1 UPR activation, luminescence; percent of tunicamycin response, DMSO as zero; activation, % at 20 µM; 330,000 compounds, 0.33% hits; AID 463104;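 active = versus positive control, 20 µM dose yields 30% or more activation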;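 also: 100% = tunicamycin at 10 µg/mL and 0% = DMSO only wells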
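Assay system: IRE1-XBP1 luciferase reporter CHO line. Input: 1000 cells/well. Buffer or medium: F12 with 10% serum. Doses: 20 µM, 1% DMSO. Times: overnight seeding at 37 °C, 6 h compound treatment at 37 °C. Technique: Steady-Glo luciferase glow luminescence, 10 min after reagent addition.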
Starred values were filed as active, the others as inactive; nt = not tested or not shown. This is one part of a sample in which hits are shown more often than they occur.

SMILES	H9c2 protect	iPSC survival up	CHOP inhibitor	UPR CHOP act	XBP1 UPR activ
C/C(=N\N=C(/N)SC1CC(=O)N(c2ccccc2)C1=O)c1cccs1 (stereo not given)	4	4	45	0	-2
CN(C)c1nc(N/N=C/c2c[nH]c3ccccc23)nc(N2CCOCC2)n1	13	-2	-30	4	0
CCOC(=O)C(=Cc1cc(=O)c(OC)co1)C(=O)OCC	-26	6	109*	nt	nt
COc1nnc(-c2ccc(N3CCOCC3)c(NC(=O)C3CCCCC3)c2)c2ccccc12	3	1	28	1	1
O=C(COC(=O)CNC(=O)c1ccco1)Nc1ncc(Cl)cc1Cl	5	0	nt	1	0
NS(=O)(=O)c1ccc(N=Nc2c(O)ccc3ccccc23)cc1	-3	-1	74*	-4	-3
CCCc1nn(-c2cc(Cl)ccc2OC)c2c1C(=O)CCC2	-6	1	30	1	-5
CCCc1nc(SC2CCCC2)c2c(=O)n(C)c(=O)n(C)c2n1	-13	0	75*	5	4
Nc1ncnc2c1ncn2[C@@H]1O[C@H](C(=O)N[C@H](CO)Cc2ccc(O)cc2)[C@@H](O)[C@H]1O	0	2	nt	nt	nt
CCCCCCNC(=O)O[C@H]1Cn2c(=O)ccc(=O)n2[C@@H]2CN(S(=O)(=O)c3ccc(C)cc3)C[C@]12O	-9	-4	nt	nt	nt
Cc1oc2c(O)c(O)ccc2c(=O)c1-c1ccccc1	69*	2	25	-1	-3
Cc1ccc(-c2cc(-c3ccccc3[N+](=O)[O-])[nH]n2)c(O)c1	-14	-2	94*	4	5
Oc1ccc2ccccc2c1C=Nc1ccc(N2CCOCC2)cc1	nt	nt	78*	4	-1
O=c1cc(CSc2ccc([N+](=O)[O-])cc2)nc2sccn12	72*	2	-16	0	-5
CCCOn1c(OCC(C)C)nc2ccccc2c1=O	6	5	73*	0	3
Cc1ccc(-c2nc3ccccc3o2)cc1NC(=S)NC(=O)c1cccs1	-8	-2	82*	2	5
CC(C)(C)c1cc(OC(=O)c2ccncc2)ccc1O	-6	-2	39	-1	0
Cc1ccc(-n2nnnc2SC(C(=O)c2c[nH]c3ccccc23)c2ccccc2)cc1 (stereo not given)	6	4	72*	2	-2
Cc1ccc(N=Nc2c(N)nn3c(N)c(C#N)c(C)nc23)cc1	45	0	73*	11	23
COc1ccc(-c2nc(-c3ccccc3)c(-c3cc([N+](=O)[O-])ccc3C)[nH]2)cc1O	12	4	74*	15	-7
C[C@H](CO)N1C[C@H](C)[C@@H](CN(C)Cc2ccncc2)OCCCC[C@H](C)Oc2ccc(NC(=O)CCCN(C)C)cc2C1=O	-4	-1	nt	nt	nt
O=C(NCC(=O)N(Cc1cccs1)C(C(=O)NC1CCCCC1)c1ccco1)c1ccco1 (stereo not given)	77*	-2	15	-3	-1
COc1ccc(-c2cccc(NC(=O)c3ccc4c(c3)OCO4)c2)nn1	2	0	nt	-1	-4
Cc1nc(N2CCC(C)CC2)c2c(C)c(C(=O)Nc3ccc(C)c(F)c3)sc2n1	-2	-2	71*	-2	-2
O=C(O)CCN1C(=O)/C(=C\c2ccc(-c3nc4ccccc4s3)o2)SC1=S	9	0	74*	3	5
SMILES	H9c2 protect	iPSC survival up	CHOP inhibitor	UPR CHOP act	XBP1 UPR activ
CCOC(=O)C1C(=O)NC(SCC(=O)OC)=C(C#N)C1c1ccccc1OCC (stereo not given)	72*	2	27	-2	-3
Cc1ccc2nc(NC(=O)CSCC(=O)OCC(=O)c3ccccc3)sc2c1	-5	-1	71*	nt	nt
CC1(C(=O)Nc2cccc(Oc3ccccc3)c2)CCN1C1Cc2ccccc2C1 (stereo not given)	-5	3	nt	nt	nt
CN(C)c1ccc(CC(=O)N2CCCC(c3cc(C(=O)Nc4ccc(F)c(Cl)c4)no3)C2)cc1 (stereo not given)	-23	-4	nt	nt	nt
COc1ccc(Nc2nc(N3CCCCC3)c3ccccc3n2)cc1	-21	3	82*	7	5
Cc1nc(Nc2ccccc2)[nH]c(=O)c1CCC(C)C	-10	-1	89*	0	1
COC(=O)[C@]12CCCCC=C1N(Cc1ccccc1)C(=O)[C@H](CC(=O)N1CCSCC1)C2	nt	2	nt	nt	nt
Cc1cc(=O)[nH]c(NN=C2CCC(C(C)(C)C)CC2)n1 (stereo not given)	-2	-1	82*	1	-3
CCc1nc2c(OCC(=O)c3ccc(Cl)cc3Cl)cccn2c1N(C)C(=O)c1cccs1	8	0	nt	nt	nt
O=C(Oc1ccc(Cl)c2cccnc12)c1cccc([N+](=O)[O-])c1	64*	2	50	20	8
CCN(c1ccccc1)S(=O)(=O)c1cc(C(=O)Nc2cccc(Cl)c2)ccc1F	-9	-2	12	0	-1
CCOC(=O)C1(C)CCCCCN1C(=O)c1csnn1 (stereo not given)	2	0	nt	nt	nt
CCOC(=O)c1[nH]c(C)c(C(=O)OCC(=O)N(Cc2ccccc2)C(C)C)c1C	19	0	nt	0	0
NC(=O)c1cccc2c1C(=O)N(C1CCCCC1)C2	78*	3	57	-1	2
COc1cccc(-n2nnnc2SCC(=O)N2CCCc3ccccc32)c1	6	0	70*	1	2
Cn1cc(C(N)=O)c2ccccc21	7	-1	18	-1	-2
Cc1cc(C(=O)CSc2nnc(N)s2)c(C)n1Cc1cccs1	-10	-1	45	-4	-4
O=C(O)Cn1ccc2cc(S(=O)(=O)N3CCCCC3)ccc21	0	2	nt	nt	nt
COc1ccc(CCNc2cc(N3CCN(C(=O)c4ccccc4F)CC3)ccc2[N+](=O)[O-])cc1OC	-24	4	-14	-4	7
CCCC(=O)CN1C(=O)C2(OCCO2)c2ccccc21	-1	2	30	1	-2
O=C(COC(=O)CC12CC3CC(CC(Br)(C3)C1)C2)NC(=O)NCc1ccco1	5	1	71*	-2	-3
S=C1NC2=C(CCC/C2=C\c2ccccc2)C(c2ccccc2)N1 (stereo not given)	-4	0	40	-2	0
Cc1noc(C)c1-c1ccc(C(=O)NCCN2CCOCC2)c2occc12	6	-1	nt	nt	nt
Cc1ccc(NC(=O)COC(=O)CC2CCCC2)cc1Cl	-1	0	72*	0	1
CCCN(C)C1CN(Cc2cn(Cc3cccc(Cl)c3)nn2)S(=O)(=O)C1 (stereo not given)	nt	0	nt	nt	nt
